Assay type in all cases: functional
Assay [1] concerns Digitaria sanguinalis. The assay can be described thus: Herbicidal activity against hairy Digitaria sanguinalis (hairy crabgrass) assessed as inhibition of herb growth at 1.5 kg/ha during preemergence treatment protocol. The settings on record: pre-emergence, read-out: GI.
In assay [2] the test system is Amaranthus retroflexus. Description: Herbicidal activity against Amaranthus retroflexus assessed as inhibition of herb growth at 1.5 kg/ha during preemergence treatment protocol. The settings on record: pre-emergence, read-out: GI.
Assay [3] deals with Brassica napus. The assay can be described thus: Herbicidal activity against Brassica napus (oilseed rape) assessed as inhibition of herb growth at 1.5 kg/ha during postemergence treatment protocol. The conditions noted are these: post-emergence, read-out: GI.
Assay [4] concerns Spinacia oleracea. The assay can be described thus: Inhibition of photosynthetic electron transport in Spinacia oleracea (spinach)isolated chloroplasts assessed as inhibition of Hill reaction. In outline: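 Chloroplasts from fresh spinach leaves, homogenised in ice-cold pH 7.8 buffer (0.4 M sucrose, 10 mM NaCl, 50 mM Tris-HCl), spun 3 min 120g then 5 min 1000g at 4 °C. Reaction buffer 350 mM NaCl, 10 mM Tris-HCl pH 7.8 with DCPIP; 2 min light (360 µmol m^-2 s^-1), DCPIP reduction at 620 nm. Compounds 0.01 mg/L–0.3 mg/mL in […]/water, ≥triplicate; IC50 by log-linear regression.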

For assay [5], the system named is Digitaria sanguinalis. The assay can be described thus: Herbicidal activity against hairy Digitaria sanguinalis (hairy crabgrass) assessed as inhibition of herb growth at 1.5 kg/ha during postemergence treatment protocol. The conditions noted are these: post-emergence, read-out: GI.
The test system of assay [6] is Medicago sativa. Description: Herbicidal activity against Medicago sativa (alfalfa) assessed as inhibition of herb growth at 1.5 kg/ha during preemergence treatment protocol. The conditions noted are these: pre-emergence, read-out: GI.
The test system of assay [7] is Brassica napus. Description: Herbicidal activity against Brassica napus (oilseed rape) assessed as inhibition of herb growth at 1.5 kg/ha during preemergence treatment protocol. The settings on record: pre-emergence, read-out: GI.
The test system of assay [8] is Amaranthus retroflexus. The assay can be described thus: Herbicidal activity against Amaranthus retroflexus assessed as inhibition of herb growth at 1.5 kg/ha during postemergence treatment protocol. The settings on record: post-emergence, read-out: GI.
Assay [9] relates to Medicago sativa. Description: Herbicidal activity against Medicago sativa (alfalfa) assessed as inhibition of herb growth at 1.5 kg/ha during postemergence treatment protocol. The settings on record: post-emergence, read-out: GI.
[10] abbreviates: Spinacia oleracea, read-out: pIC50 (converted).

The record followed here is ChEMBL document CHEMBL3045046, “Synthesis, herbicidal activities, and 3D-QSAR of 2-cyanoacrylates containing aromatic methylamine moieties” (J Agric Food Chem, 2008).

For `CCOCCOC(=O)/C(C#N)=C(\NCc1cnc(OCC)s1)C(C)C`, the inhibition of growth at 1500 g/ha in assay [1] turned out to be 0%; in [2] it was 37.8%; in assay [3], 100%; in [5] it was 51.2%; in assay [6], 5.4%; in assay [7] it was 48.7%. For the same compound, the inhibition of growth at 1500 g/ha in assay [8] is 100%; in [9], 41.4%. The IC50 in [4] was 0.223 ppm; in [4] (setting [10]), 0.224 µM.
For `CCCOc1ncc(CN/C(SC)=C(/C#N)C(=O)OCCOCC)s1`, the inhibition of growth at 1500 g/ha in assay [1] was 0%; in assay [2] it was 27%; in assay [3] it was 100%; in assay [5], 49.6%; in [6], 17.6%; in assay [7] it was 0%. Moreover, the inhibition of growth at 1500 g/ha is 100% in assay [8] and 57.3% in assay [9]. Moreover, the IC50 is 0.05 ppm in [4] and 0.0501 µM in assay [4] (setting [10]).
As for `CCCOc1ncc(CN/C(=C(/C#N)C(=O)OCCOCC)C(C)C)s1`, the inhibition of growth at 1500 g/ha was 6.9% in [1]; 27% in assay [2]; 100% in assay [3]; 52.8% in assay [5]; 0% in assay [6]; 9.8% in [7]. Besides, the figures for the inhibition of growth at 1500 g/ha in [8] and in assay [9] were 100% and 48.7%, respectively. For the same compound, the IC50 in assay [4] was 0.08 ppm; in assay [4] (setting [10]), 0.0794 µM.
On to `CCOCCOC(=O)/C(C#N)=C(\NCc1cnc(OC(C)C)s1)SC`, for which the inhibition of growth at 1500 g/ha was found to be 14.8% in assay [1]; 40.5% in assay [2]; 100% in assay [3]; 54.4% in assay [5]; 4.5% in assay [6]; 26% in [7]. In addition, the inhibition of growth at 1500 g/ha was 100% in [8] and 53.6% in assay [9]. For the same compound, the figures for the IC50 in [4] and in assay [4] (setting [10]) were 0.07 ppm and 0.0708 µM, respectively.
`CCOCCOC(=O)/C(C#N)=C(\NCc1ccc(Br)nc1)SC`: the inhibition of growth at 1500 g/ha stood at 0% in assay [1]; 91.9% in assay [2]; 100% in assay [3]; 60% in assay [5]; 12% in assay [6]; 23.9% in assay [7]. The inhibition of growth at 1500 g/ha in [8] is 100%; in [9], 59.9%. The IC50 in assay [4] is 0.084 ppm; in assay [4] (setting [10]) it was 0.0832 µM.
`CCOCCOC(=O)/C(C#N)=C(/CC)NCc1ccc(Br)nc1`: the inhibition of growth at 1500 g/ha in assay [1] came out at 18.8%; in [2] it was 21.6%; in assay [3] it was 100%; in assay [5] it was 95.2%; in assay [6] it was 28.8%; in assay [7], 71.9%. In addition, the results for the inhibition of growth at 1500 g/ha in [8] and in assay [9] were 100% and 77.8%, respectively. Besides, the IC50 in assay [4] is 0.335 ppm; in assay [4] (setting [10]), 0.339 µM.
Take `CCOCCOC(=O)/C(C#N)=C(\NCc1ccc(Br)nc1)C(C)C`: the inhibition of growth at 1500 g/ha was 16.8% in [1]; 48.6% in [2]; 100% in assay [3]; 42.4% in assay [5]; 0% in assay [6]; 68.7% in [7]. For the same compound, the inhibition of growth at 1500 g/ha in assay [8] stood at 97.8%; in assay [9], 32.1%. Also, the IC50 was 0.099 ppm in assay [4] and 0.1 µM in assay [4] (setting [10]).
For the compound `CCOCCOC(=O)/C(C#N)=C(\NCc1ccc(N(C)C)nc1)SC`, the inhibition of growth at 1500 g/ha in assay [1] came out at 28.7%; in assay [2], 13.5%; in [3], 100%; in assay [5] it was 45.6%; in assay [6], 0%; in [7] it was 37.4%. For the same compound, the inhibition of growth at 1500 g/ha turned out to be 80.9% in [8] and 51.6% in assay [9]. Moreover, the IC50 in assay [4] is 0.292 ppm; in [4] (setting [10]) it was 0.295 µM.
As for `CCOCCOC(=O)/C(C#N)=C(\NCc1ccc(N(C)C)nc1)C(C)C`, the inhibition of growth at 1500 g/ha in assay [1] came to 52.5%; in [2], 75.7%; in assay [3], 100%; in [5] it was 88%; in [6], 27.9%; in [7], 29.3%. Further, the values for the inhibition of growth at 1500 g/ha in assay [8] and in [9] were 100% and 58.3%, respectively. Moreover, the IC50 in assay [4] is 0.086 ppm; in assay [4] (setting [10]), 0.0851 µM.
Turning to `CCOCCOC(=O)/C(C#N)=C(\NCc1ccc(OCC(F)(F)F)nc1)SC`, the inhibition of growth at 1500 g/ha in assay [1] is 0%; in assay [2] it was 0%; in assay [3], 100%; in assay [5] it was 100%; in [6], 0%; in assay [7] it was 10%. For the same compound, the values for the inhibition of growth at 1500 g/ha in assay [8] and in assay [9] were 100% and 54.2%, respectively. In addition, the IC50 in assay [4] is 0.048 ppm; in [4] (setting [10]), 0.0479 µM.
For `CCOCCOC(=O)/C(C#N)=C(\NCc1cnc(Cl)s1)C(C)C`, the inhibition of growth at 1500 g/ha in assay [1] was 28.7%; in assay [2], 67.6%; in assay [3] it was 100%; in assay [5], 45.6%; in assay [6] it was 15.7%; in assay [7], 70.3%. The values for the inhibition of growth at 1500 g/ha in [8] and in assay [9] were 100% and 37.1%, respectively. The IC50 was 0.161 ppm in assay [4] and 0.162 µM in [4] (setting [10]).
Take `CCOCCOC(=O)/C(C#N)=C(\NCc1cnc(Br)s1)SC`: the inhibition of growth at 1500 g/ha was 8.9% in assay [1]; 29.7% in assay [2]; 100% in [3]; 36% in assay [5]; 8.2% in assay [6]; 28.7% in assay [7]. The results for the inhibition of growth at 1500 g/ha in assay [8] and in [9] were 88% and 26.8%, respectively. In addition, the figures for the IC50 in [4] and in assay [4] (setting [10]) were 0.102 ppm and 0.102 µM, respectively.
With `CCOCCOC(=O)/C(C#N)=C(\NCc1cnc(Br)s1)C(C)C`, the inhibition of growth at 1500 g/ha was 3% in assay [1]; 18.9% in assay [2]; 100% in assay [3]; 48% in assay [5]; 1.7% in assay [6]; 82.2% in assay [7]. Besides, the inhibition of growth at 1500 g/ha was determined as 100% in assay [8] and 30.8% in assay [9]. The IC50 in assay [4] is 0.107 ppm; in [4] (setting [10]), 0.107 µM.
As for `CCOCCOC(=O)/C(C#N)=C(\NCc1cnc(OCC)s1)SC`, the inhibition of growth at 1500 g/ha was found to be 44.6% in assay [1]; 43.2% in assay [2]; 100% in assay [3]; 51.2% in assay [5]; 14.8% in assay [6]; 23.3% in assay [7]. Besides, the inhibition of growth at 1500 g/ha stood at 100% in assay [8] and 62.6% in assay [9]. The IC50 in assay [4] was 0.115 ppm; in assay [4] (setting [10]) it was 0.115 µM.
For the compound `CCOCCOC(=O)/C(C#N)=C(\NCc1ccc(Cl)cc1)SC`, the inhibition of growth at 1500 g/ha was determined as 24.8% in assay [1]; 59.4% in assay [2]; 100% in assay [3]; 31.2% in [5]; 0% in assay [6]; 24.9% in [7]. The inhibition of growth at 1500 g/ha turned out to be 100% in [8] and 12.9% in [9]. In addition, the IC50 in [4] is 0.026 ppm; in assay [4] (setting [10]) it was 0.0257 µM.
Consider `CCOCCOC(=O)/C(C#N)=C(\NCc1ccc(Cl)nc1)SC`, for which the inhibition of growth at 1500 g/ha in assay [1] amounted to 18.6%; in assay [2] it was 13.7%; in [3], 100%; in assay [5], 89.9%; in assay [6], 1.5%; in assay [7], 68.9%. The inhibition of growth at 1500 g/ha is 100% in [8] and 41.3% in assay [9]. Further, the values for the IC50 in assay [4] and in assay [4] (setting [10]) were 0.167 ppm and 0.166 µM, respectively.
